# Hits are enriched below; roughly 2.1% of the tested compounds scored in any of these assays.
# PP5 inh – inhibitors of human protein phosphatase 5 (PP5) | AID 1987 | P53041 | inhibition, % at 6.7 µM | actives 0.18% (n = 320,000) | purified PP5c, OMFP substrate fluorescence;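 active = inhibition above the campaign's mean inhibition across all tested compounds plus 3 SD, cut at about 9.5% in these data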;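 note: 0% = DMSO only and 100% = 100 µM cantharidin control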
# PP1 inh – blocks human PP1-alpha phosphatase, a PP5 counter-screen. P62136. purified PP1alpha, OMFP fluorescence. inhibition, % at 6.7 µM. actives 0.9% (n = 320,000). AID 2235;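 active = inhibition above the mean inhibition of all tested compounds plus 3 SD, computed separately for each screening campaign, cut at about 15% in these data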
# Target sequence (P62136 whole entry, looked up): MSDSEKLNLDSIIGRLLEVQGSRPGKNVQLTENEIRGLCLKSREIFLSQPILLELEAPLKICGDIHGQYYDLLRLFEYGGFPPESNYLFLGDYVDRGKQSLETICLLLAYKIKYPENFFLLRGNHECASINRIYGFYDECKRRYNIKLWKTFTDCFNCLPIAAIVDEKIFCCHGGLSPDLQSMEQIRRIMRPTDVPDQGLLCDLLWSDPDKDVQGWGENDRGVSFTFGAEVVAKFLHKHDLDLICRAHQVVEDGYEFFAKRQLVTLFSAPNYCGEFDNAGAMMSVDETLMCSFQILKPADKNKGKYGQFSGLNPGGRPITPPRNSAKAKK
# Apaf1 inhib – blocks human Apaf-1 apoptosome activity; AID 489030; actives 0.71% (n = 330,000); reconstituted apoptosome caspase-3 activity, DEVD-Rh110 fluorescence; inhibition, % at 20 µM; O14727; active = inhibition of at least 40% at 20 µM;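 note: plate controls were DMSO wells for no effect and DEVD-CHO caspase inhibitor wells for full effect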
#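 Medium: Hepes buffer, pH 7.5 / System: biochemical Apaf-1 apoptosome reconstitution / Measured by: Rh110 fluorescence, excitation 480 nm, emission 540 nm / Times: compound with Apaf-1, dATP, procaspase-3 30 min, then 50 min reaction, room temperature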
# GSTO1 inh – GSTO1 inhibition, counter-screen for RBBP9 inhibitors. inhibition, % at 5.96 µM. P78417. AID 1974. actives 1.1% (n = 300,000). recombinant GSTO1, activity-based probe fluorescence polarization;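 active = inhibition above the campaign mean inhibition plus 3 SD, cut at about 35% in these data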;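 note: 0% = GSTO1-1 with DMSO and 100% = wells lacking GSTO1-1 enzyme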
# Target sequence (P78417 whole entry, looked up): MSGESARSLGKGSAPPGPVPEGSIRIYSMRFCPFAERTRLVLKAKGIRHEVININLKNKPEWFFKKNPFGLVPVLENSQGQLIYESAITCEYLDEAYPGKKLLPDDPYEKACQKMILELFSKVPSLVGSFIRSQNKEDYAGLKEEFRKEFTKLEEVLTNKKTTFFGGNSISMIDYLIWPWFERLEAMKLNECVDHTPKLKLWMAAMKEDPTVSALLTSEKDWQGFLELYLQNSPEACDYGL
# TDP2 inh – blocks human TDP2 phosphodiesterase activity; O95551; recombinant TDP2, T5PNP hydrolysis, p-nitrophenol absorbance 415 nm; inhibition, % at 12.8 µM; actives 0.34% (n = 370,000);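 active = inhibition above the mean of all tested compounds plus 3 SD, set per campaign, cut at about 25% in these data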;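 note: 0% = DMSO with enzyme and 100% = buffer with substrate but no TDP2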
#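 Test system: Human TDP2 enzyme | Reagent: 5 mM T5PNP | Compound dosing: 12.8 µM single point, 1% DMSO | Incubation: Enzyme reaction with compound for 2 h at 37 °C | Technique: p-Nitrophenol epi absorbance | Read-out: % inhibition relative to enzyme-containing and enzyme-free wells | Benchmarks: High control without enzyme, low control DMSO plus TDP2 | Replicates: Singlicate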
# PP1 confirm – human PP1 phosphatase inhibition, confirmation | AID 2358 | inhibition, % at 6.7 µM | purified PP1alpha, OMFP substrate fluorescence | actives 52% (n = 1,900) | shares compounds with PP1 inh;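 active = mean PP1 inhibition above a set limit taken from the earlier primary screen, cut at about 15% in these data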
# PP5 counter – inhibits human PP5 phosphatase in PP1 counter-screen | shares compounds with PP1 inh | purified PP5c, OMFP fluorescence | inhibition, % at 6.7 µM | actives 4% (n = 1,900) | AID 2360;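 active = mean PP5 inhibition over triplicate wells above about 9.5% taken from the earlier PP1 screen, limit read from the data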
# The depositor's hits bear a star; nt = not tested or not shown.
SMILES,PP5 inh,PP1 inh,Apaf1 inhib,GSTO1 inh,TDP2 inh,PP1 confirm,PP5 counter
Cc1ccc(C(=O)N/C(=C\c2ccc(-c3cc(Cl)ccc3Cl)o2)C(=O)NCc2cccnc2)cc1,1.7,18.4*,26.4,-30.6,-9.0,16.3*,3.4
COc1ccc(NC2=C(c3ccc(OC)cc3)C(=O)c3ccccc32)cc1,1.1,1.9,3.0,3.6,-9.9,nt,nt
Cc1cc(C)cc(NC(=S)Nc2cccc3ccccc23)c1,2.3,1.7,32.0,-1.3,-1.4,nt,nt
CCOc1cc2c(C#N)c(N3CCCC3)nc(N)c2c(N)n1,1.0,0.9,7.0,-5.2,-2.1,nt,nt
Cn1cnnc1SCC(=O)Nc1ccc(OCc2ccccc2)cc1,1.3,24.3*,-15.0,26.2,-0.6,4.0,-3.4
Cc1cc(C)c2nc(N3C(=O)C(O)=C(C(=O)c4ccco4)C3c3cccc(O)c3)sc2c1 (centres undefined),2.5,34.2*,17.4,nt,5.1,26.5*,1.7
Nc1c(C(=O)c2ccc(Br)cc2)oc2ccccc12,2.9,17.7*,10.7,-5.3,9.4,-3.6,-3.4
Nc1ccc2c(c1)C(=O)c1ccccc1-2,2.9,-2.0,-2.2,6.0,9.0,nt,nt
CCNS(=O)(=O)c1ccc2nc(NC(=O)/C=C/c3cc(OC)c(OC)c(OC)c3)sc2c1,2.9,21.1*,24.8,-14.8,-1.3,19.9*,-4.8
COc1ccc(Cl)cc1C(=O)NCCN(C)C,-0.1,-2.9,5.3,4.0,-3.8,nt,nt
Nc1[nH]c(C(=O)c2ccccc2)c(-c2cccc3ccccc23)c1C(=O)NCc1ccc(Cl)cc1Cl,nt,nt,nt,nt,-2.1,nt,nt
CCOC(=O)c1c(NC(=O)C2C3CCC(O3)C2C(=O)O)sc(C)c1-c1ccc(C)cc1 (centres undefined),32.7*,19.9*,8.1,2.3,0.3,13.3,13.3*
CCCCn1c(/C=C/c2ccco2)nc2ccccc21,1.1,3.8,24.3,1.8,5.0,nt,nt
O=C(/C=C/c1cccs1)NC(=S)NNC(=O)Cc1cccs1,0.7,24.6*,6.0,-1.7,-10.4,23.9*,-7.0
CCOC(=O)c1cc(NC(=O)C2C3C=CC(O3)C2C(=O)O)cc(C(=O)OCC)c1 (centres undefined),22.6*,16.9*,-5.2,4.8,-0.5,-0.2,0.6
COC(=O)c1sc(N2C(=O)C(O)=C(C(=O)c3ccc(C)o3)C2c2cccs2)nc1C (centres undefined),2.1,22.8*,7.7,-16.2,-6.2,20.7*,-0.4
CCC1CCCCN1C(=O)c1ccc2nc(Cc3ccc(OC)cc3)oc2c1 (centres undefined),2.5,-2.3,11.5,2.4,12.4,nt,nt
O=C(Nc1nnc(-c2cccs2)o1)c1cccc(C(F)(F)F)c1,2.8,19.9*,4.0,-48.9,10.1,18.3*,1.2
CN(C)c1ccc(-c2cc(O)c3ncccc3c2)cc1,1.0,21.3*,-4.4,nt,-9.8,20.7*,-3.5
COc1ccc(N(CC(=O)NCCOc2ccccc2)S(=O)(=O)c2ccc(C)cc2)cc1,3.3,1.2,29.2,2.1,-5.7,nt,nt
COc1cc(/C=C/C(=O)Nc2nc3ccc(S(=O)(=O)NC(C)C)cc3s2)cc(OC)c1OC,2.0,25.0*,7.8,-13.7,-1.2,32.5*,-5.9
O=C(NC1CCCCN(Cc2ccc(Cl)cc2)C1=O)c1cccc(C(F)(F)F)c1 (centres undefined),nt,nt,nt,nt,-8.9,nt,nt
Cc1n[nH]c(C)c1Sc1ccccc1N=Cc1cc([N+](=O)[O-])ccc1O,-0.4,6.8,6.9,2.7,nt,nt,nt
COC(=O)c1cc2c(c3c4cc(C#N)ccc4n(S(=O)(=O)c4ccc(C)cc4)c13)C(=O)N(C)C2,nt,nt,nt,nt,2.1,nt,nt
Oc1c(CN2CCc3ccccc3C2)cc(Cl)c2cccnc12,1.7,31.2*,39.5,5.9,nt,39.9*,0.5
SMILES,PP5 inh,PP1 inh,Apaf1 inhib,GSTO1 inh,TDP2 inh,PP1 confirm,PP5 counter
Cc1ccc(S(=O)(=O)N2CCCc3nc(-c4ccc(Br)cc4)ccc32)cc1,nt,nt,nt,nt,1.3,nt,nt
CC(CCN1CCC(C(O)(c2ccccc2)c2ccccc2)CC1)Oc1cc(F)cc(C#N)c1 (centres undefined),nt,nt,nt,nt,-22.1,nt,nt
CCNC(=O)N(C)[C@H]1C[C@H]2c3[nH]c4c(-c5cccc(C)c5)cccc4c3CCN2C(=O)[C@H]1[C@H](C)O,nt,nt,nt,nt,-4.4,nt,nt
CCCn1c(C)c(CC(=O)Nc2ccc(N(C)c3ccccn3)cc2)c2ccccc21,nt,nt,nt,nt,-3.6,nt,nt
CCN(Cc1ccccc1)S(=O)(=O)c1ccc(C(=O)N(CCCN(C)C)c2nc3c(F)cccc3s2)cc1,4.6,5.4,18.6,2.5,-0.8,nt,nt
COc1ccccc1C(=O)NC1CCCCN(Cc2ccccc2C)C1=O (centres undefined),nt,nt,nt,nt,1.9,nt,nt
CSCCC(NC(=O)c1ccccc1Cl)C(=O)N1CCN(C(C)=O)CC1 (centres undefined),-0.4,-4.3,-9.8,nt,4.7,nt,nt
Cc1cc(N2C(=O)C(O)=C(C(=O)c3ccco3)C2c2cccc(Oc3ccccc3)c2)no1 (centres undefined),-0.1,25.3*,18.8,-7.5,-0.7,26.4*,2.2
Oc1cccc2cc3cccc(O)c3c(O)c12,-1.0,34.7*,-23.8,26.1,nt,23.6*,-3.2
COC(=O)C1=C(C)N(C)C(=NCc2cccc(C(F)(F)F)c2)NC1c1ccc(Cl)cc1 (centres undefined),nt,nt,nt,nt,-6.2,nt,nt
O=C(COC(=O)c1cccc(S(=O)(=O)N2CCc3ccccc3C2)c1)NCc1ccco1,3.6,3.4,9.0,-1.6,-3.1,nt,nt
C/C(=N\NC(=O)c1nnn(-c2nonc2N)c1CN(C)c1ccccc1)c1ccccn1,3.1,19.3*,nt,-1.3,nt,29.6*,1.9
COc1ccc(NC(=O)NNC(=O)COc2ccc3cc(Br)ccc3c2)cc1OC,0.2,25.4*,18.3,-4.1,-6.8,24.6*,-5.6
COc1ccc(C2CC(c3ccc(OC)cc3)n3nc(NC(=O)c4cccs4)nc3N2)cc1 (centres undefined),0.1,18.2*,0.6,2.6,-0.8,4.2,-3.9
Cc1cccc(CNC(=S)OCCN2CCCC23CCC(c2ccccc2)CC3)c1 (centres undefined),nt,nt,nt,nt,-1.3,nt,nt
O=C(CN1C(=O)/C(=C\C=C\c2ccccc2)SC1=S)Nc1ccc(F)cc1,-2.6,22.9*,22.2,-11.3,1.5,12.8,-2.4
O=C(NC1CC1)C1=C[C@@H](c2ccc(C(F)(F)F)cc2)C[C@@H](OCCCCO)O1,-0.5,-1.2,3.0,2.9,3.3,nt,nt
COC12CC(=O)C(C(C)=O)=C(O)C1(C)c1c(O)c(C)c(O)c(C(C)=O)c1O2 (centres undefined),nt,nt,nt,nt,4.9,nt,nt

# High-throughput results (PubChem BioAssay)
